In ChEMBL document CHEMBL3621150, “Characterization of 2,4-Diamino-6-oxo-1,6-dihydropyrimidin-5-yl Ureido Based Inhibitors of Trypanosoma brucei FolD and Testing for Antiparasitic Activity” (J Med Chem, 2015):
Activity calls are given as the source filed them. The rule behind the calls is not given here.

Key:
[1] = tested on: Trypanosoma brucei brucei; test: Antiparasitic activity against bloodstream form of Trypanosoma brucei brucei 427 […] assessed as growth inhibition after 72 hrs by Alamar Blue assay; assay type: functional, organism-based
[2] = Inhibition of Trypanosoma brucei FolD dehydrogenase activity assessed as formation of 5,10-CH=THF from 5,10-CH2-THF after 5 mins by spectrophotometric analysis
In short: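 Recombinant T. brucei FolD from E. coli BL21 (DE3), Ni²⁺-affinity purified. Assay at 27 °C in 25 mM MOPS pH 7.3 with 30 mM 2-mercaptoethanol, 35 μM mTHF and 1 mM NADP⁺, started with NADP⁺. Reaction stopped at 5 min with an equal volume of 1 M HCl, product read at 350 nm (ε 24.9 mM⁻¹ cm⁻¹). Compounds from 10 mM DMSO stocks, first tested at 0–50–100 μM. Data fitted to a competitive model by linear regression.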

[3] = Selectivity index, ratio of IC50 for macrophages differentiated from human THP1 cells to IC50 for bloodstream form of Trypanosoma brucei brucei 427; assay type: toxicity, cell-based, THP-1; conditions: read-out: Ratio IC50
In short: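 Bloodstream-form T. b. brucei 427 in HMI-9 with 10% heat-inactivated FBS at 37 °C, 5% CO2: about 2,000 cells per well with serial drug dilutions for 72 h, then resazurin 45.5 μM for 4 h, fluorescence ex 528/em 590 nm. THP1-differentiated macrophages at 10⁵ cells/well: 72 h at 37 °C, MTT 4 h, A570 minus 660 nm versus untreated. Both IC50s by linear regression.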

THP-1 = test: Cytotoxicity against macrophages differentiated from human THP1 cells assessed as cell viability after 72 hrs by MTT assay; assay type: cell-based; conditions: THP-1, 72 h
In short: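 THP1-differentiated macrophages, 10⁵ cells/well, adhered overnight, then exposed to a compound concentration range for 72 h at 37 °C. MTT at 0.5 mg/mL added for 4 h in the dark, and formazan dissolved in isopropanol. Absorbance read at 570 nm with 660 nm background. Viability given relative to untreated cells, and IC₅₀ from linear regression.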

[4] = Competitive inhibition of Pseudomonas aeruginosa FolD dehydrogenase activity
[5] = Competitive inhibition of recombinant Leishmania major hexahistidine-tagged FolD dehydrogenase activity expressed in Escherichia coli by Michaelis-Menten plot analysis in presence of 5,10-CH2-THF
[6] = Trypanosoma brucei, 427, 72 h, read-out: IC50

SMILES	IC50 [2] [µM]	IC50 [1, 6] [µM]	Ki [2] [µM]	IC50 [1]	Ki [4] [µM]	growth inhibition (GI) [1]	selectivity ratio [3]	IC50 (THP-1) [µM]	Ki [5] [µM]
Cc1ccc(C(=O)Nc2ccc(S(=O)(=O)O)c3cc(S(=O)(=O)O)cc(S(=O)(=O)O)c23)cc1NC(=O)c1cccc(NC(=O)Nc2cccc(C(=O)Nc3cc(C(=O)Nc4ccc(S(=O)(=O)O)c5cc(S(=O)(=O)O)cc(S(=O)(=O)O)c45)ccc3C)c2)c1	–	–	–	–	–	Active	–	–	–
CCOC(=O)c1ccc(NC(=O)Nc2c(N)nc(N)[nH]c2=O)cc1	250	89	–	–	–	–	1.1	97	–
Nc1nc(N)c(NC(=O)Nc2ccc(C(=O)N[C@@H](Cc3ccccc3)C(=O)O)cc2)c(=O)[nH]1	1.1	–	0.54	Not Active	–	–	–	94	–
C[C@H](NC(=O)c1ccc(NC(=O)Nc2c(N)nc(N)[nH]c2=O)cc1)C(=O)O	6.3	–	3.2	Not Active	–	–	–	113	–
Nc1nc2c(c(=O)[nH]1)N1C(=O)N(c3ccc(C(=O)NC(CCC(=O)O)C(=O)O)cc3)CC1CN2 (stereo unspecified)	20	57	8.5	–	0.03	–	1.8	103	0.105
Nc1nc(N)c(NC(=O)Nc2ccc(C(=O)NCCCC(=O)O)cc2)c(=O)[nH]1	213	–	168	Not Active	–	–	–	98	–
Nc1nc(N)c(NC(=O)Nc2ccc(C(=O)N[C@@H](CCC(=O)O)C(=O)O)cc2)c(=O)[nH]1	2.2	49	1.1	–	–	–	4	194	–

Further lines, with some results ahead:

IC50 [2] [µM]	IC50 [1, 6] [µM]	Ki [2] [µM]	IC50 [1]	Ki [4] [µM]	SMILES	growth inhibition (GI) [1]	selectivity ratio [3]	IC50 (THP-1) [µM]	Ki [5] [µM]
1	–	0.48	Not Active	–	Nc1nc(N)c(NC(=O)Nc2ccc(C(=O)N[C@@H](CCCC(=O)O)C(=O)O)cc2)c(=O)[nH]1	–	–	90	–
–	0.0016	–	–	–	N=C(N)c1ccc(OCCCCCOc2ccc(C(=N)N)cc2)cc1 [PENTAMIDINE]	–	–	–	–
250	92	–	–	–	CCOC(=O)CC[C@H](NC(=O)c1ccc(NC(=O)Nc2c(N)nc(N)[nH]c2=O)cc1)C(=O)OCC	–	2.2	205	–
83	74	–	–	–	Nc1nc(N)c(NC(=O)Nc2ccc(C(=O)O)cc2)c(=O)[nH]1	–	1.3	97	–
9.3	–	7.3	Not Active	–	Nc1nc(N)c(NC(=O)Nc2ccc(C(=O)N[C@@H](Cc3ccc(O)cc3)C(=O)O)cc2)c(=O)[nH]1	–	–	77	–
